In ChEMBL document CHEMBL1155469, “Peptide nucleic acids conjugated to short basic peptides show improved pharmacokinetics and antisense activity in adipose tissue” (J Med Chem, 2010):
Each block holds one compound with its values, some of them ahead of it. Active and inactive are the calls of the source. The calls are words filed in the database; no cut-off is given here.

Experiments:
[1] = tested on: Mus musculus; assay: Toxicity in Balb/C mouse assessed as change in serum ALT levels at 10 to 40 mg/kg, ip administered thrice a week for 2 weeks measured 48 hrs after last dose; type: organism-based; design: dose 10-40 mg/kg, route intraperitoneal; settings: in vivo
Summary of the method: (§1)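 Male Balb/c mice, 6–8 wk, n=4/group, received compound i.p. in PBS (10 ul/g) 3x/wk for 2 wk. Body weight was monitored throughout. At 48 h after the last dose, mice were anesthetized with isoflurane and bled by cardiac puncture. Serum AST, ALT, BUN, bilirubin, glucose and triglycerides were compared with the saline group. ALT rise below 2x normal was counted as absent.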

[2] = tested on: Mus musculus; assay: Toxicity in Balb/C mouse assessed as change in serum AST levels at 10 to 40 mg/kg, ip administered thrice a week for 2 weeks measured 48 hrs after last dose; type: organism-based; design: dose 10-40 mg/kg, route intraperitoneal; settings: in vivo; summary of the method: as §1
[3] = tested on: Mus musculus; assay: Toxicity in Balb/C mouse assessed as change in serum triglyceride levels at 10 to 40 mg/kg, ip administered thrice a week for 2 weeks measured 48 hrs after last dose; type: organism-based; design: dose 10-40 mg/kg, route intraperitoneal; settings: in vivo; summary of the method: as §1
[4] = Drug level in Balb/C mouse kidney at 40 mg/kg, ip administered thrice a week for 2 weeks measured 48 hrs after last dose; type: ADME, organism-based; design: dose 40 mg/kg, route intraperitoneal; settings: read-out: Drug uptake
Summary of the method: (§2)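 Male Balb/c mice, 6–8 wk, n=4/group, dosed i.p. in PBS 3x/wk for 2 wk at 40 mg/kg and killed 48 h after the last dose. Liver, kidney and adipose tissue were homogenized in SDS extraction buffer and diluted to 0.2 mg tissue/mL. They were hybridized with a digoxigenin/biotin cutting probe, captured on NeutrAvidin, and digested with nuclease S1. Anti-digoxigenin-AP fluorescence was read and quantified against a 0.1–100 nM standard ladder, in quadruplicate.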

[5] = Drug level in Balb/C mouse adipose tissue at 40 mg/kg, ip administered thrice a week for 2 weeks measured 48 hrs after last dose; type: ADME, organism-based; design: dose 40 mg/kg, route intraperitoneal; settings: read-out: Drug uptake; summary of the method: as §2
[6] = tested on: Mus musculus; assay: Toxicity in Balb/C mouse assessed as change in serum bilirubin levels at 10 to 40 mg/kg, ip administered thrice a week for 2 weeks measured 48 hrs after last dose; type: organism-based; design: dose 10-40 mg/kg, route intraperitoneal; settings: in vivo; summary of the method: as §1
[7] = tested on: Mus musculus; assay: Inhibition of PTEN expression in Balb/C mouse kidney at 10 to 40 mg/kg, ip administered thrice a week for 2 weeks measured 48 hrs after last dose
[8] = tested on: Mus musculus; assay: Inhibition of PTEN expression in Balb/C mouse liver at 10 to 40 mg/kg, ip administered thrice a week for 2 weeks measured 48 hrs after last dose by Western blot analysis; type: functional, organism-based
Summary of the method: (§3)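 Male Balb/c mice, 6–8 wk, n=4/group, dosed i.p. in PBS 3x/wk for 2 wk and killed 48 h after the last dose. Tissue was homogenized in RIPA buffer with protease inhibitors, and protein was measured by Lowry assay. Lysates were run on 10% PAGE and blotted to PVDF. Blots were probed with rabbit anti-PTEN (1:1000) and HRP anti-rabbit (1:2500), with ECL detection.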

[9] = Drug level in Balb/C mouse liver at 40 mg/kg, ip administered thrice a week for 2 weeks measured 48 hrs after last dose; type: ADME, organism-based; design: dose 40 mg/kg, route intraperitoneal; settings: read-out: Drug uptake; summary of the method: as §2
[10] = tested on: Mus musculus; assay: Toxicity in Balb/C mouse assessed as change in blood urea nitrogen levels at 10 to 40 mg/kg, ip administered thrice a week for 2 weeks measured 48 hrs after last dose; type: organism-based; design: dose 10-40 mg/kg, route intraperitoneal; settings: in vivo; summary of the method: as §1
[11] = tested on: Mus musculus; assay: Inhibition of PTEN expression in Balb/C mouse white adipose tissue assessed as reduction of full length transcript at 10 to 40 mg/kg, ip administered thrice a week for 2 weeks measured 48 hrs after last dose […]; type: functional, organism-based
[12] = tested on: Mus musculus; assay: Toxicity in Balb/C mouse assessed as change in body weight at 10 to 40 mg/kg, ip administered thrice a week for 2 weeks measured 48 hrs after last dose; type: organism-based; design: dose 10-40 mg/kg, route intraperitoneal; settings: in vivo; summary of the method: as §1
[13] = tested on: Mus musculus; assay: Toxicity in Balb/C mouse assessed as change in serum glucose levels at 10 to 40 mg/kg, ip administered thrice a week for 2 weeks measured 48 hrs after last dose; type: organism-based; design: dose 10-40 mg/kg, route intraperitoneal; settings: in vivo; summary of the method: as §1
[14] = tested on: Mus musculus; assay: Inhibition of PTEN expression in Balb/C mouse liver at 25 mg/kg, ip administered thrice a week for 2 weeks measured 48 hrs after last dose by Western blot analysis; type: functional, organism-based; design: dose 25 mg/kg; summary of the method: as §3
[15] = tested on: Mus musculus; assay: Toxicity in Balb/C mouse assessed as change in serum triglyceride levels at 25 mg/kg, ip administered thrice a week for 2 weeks measured 48 hrs after last dose; type: organism-based; design: dose 25 mg/kg, route intraperitoneal; settings: in vivo; summary of the method: as §1
[16] = tested on: Mus musculus; assay: Toxicity in Balb/C mouse assessed as change in serum bilirubin levels at 25 mg/kg, ip administered thrice a week for 2 weeks measured 48 hrs after last dose; type: organism-based; design: dose 25 mg/kg, route intraperitoneal; settings: in vivo; summary of the method: as §1
[17] = tested on: Mus musculus; assay: Toxicity in Balb/C mouse assessed as change in serum ALT levels at 25 mg/kg, ip administered thrice a week for 2 weeks measured 48 hrs after last dose; type: organism-based; design: dose 25 mg/kg, route intraperitoneal; settings: in vivo; summary of the method: as §1
[18] = tested on: Mus musculus; assay: Inhibition of PTEN expression in Balb/C mouse white adipose tissue assessed as upregulation of isoform lacking exon at 25 mg/kg, ip administered thrice a week for 2 weeks measured 48 hrs after last dose […]; type: functional, organism-based; design: dose 25 mg/kg
[19] = tested on: Mus musculus; assay: Toxicity in Balb/C mouse assessed as change in serum glucose levels at 25 mg/kg, ip administered thrice a week for 2 weeks measured 48 hrs after last dose; type: organism-based; design: dose 25 mg/kg, route intraperitoneal; settings: in vivo; summary of the method: as §1
[20] = tested on: Mus musculus; assay: Toxicity in Balb/C mouse assessed as change in body weight at 25 mg/kg, ip administered thrice a week for 2 weeks measured 48 hrs after last dose; type: organism-based; design: dose 25 mg/kg, route intraperitoneal; settings: in vivo; summary of the method: as §1
[21] = tested on: Mus musculus; assay: Inhibition of PTEN expression in Balb/C mouse white adipose tissue assessed as reduction of full length transcript at 25 mg/kg, ip administered thrice a week for 2 weeks measured 48 hrs after last dose […]; type: functional, organism-based; design: dose 25 mg/kg
[22] = tested on: Mus musculus; assay: Inhibition of PTEN expression in Balb/C mouse kidney at 25 mg/kg, ip administered thrice a week for 2 weeks measured 48 hrs after last dose by Western blot analysis; type: functional, organism-based; design: dose 25 mg/kg; summary of the method: as §3
[23] = tested on: BCL1; assay: Inhibition of PTEN expression in mouse BCL1 cells after 62 hrs by Western blotting; type: functional, cell-based; settings: BCL1, 62 h
Summary of the method: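 BCL1 cells were grown in DMEM with 10% FBS at 37 °C, 5% CO2. Compound was delivered to 2×10^6 cells by electroporation (200 V, 1000 uF, 13 ohms), and cells were harvested 62 h later. Western blot of RIPA lysates used rabbit anti-PTEN and anti-CD40 (1:1000) with HRP secondary and ECL detection. PTEN was normalized to CD40. n=3, mean ± SD.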

[24] = tested on: Mus musculus; assay: Toxicity in Balb/C mouse assessed as change in serum AST levels at 25 mg/kg, ip administered thrice a week for 2 weeks measured 48 hrs after last dose; type: organism-based; design: dose 25 mg/kg, route intraperitoneal; settings: in vivo; summary of the method: as §1
[25] = tested on: Mus musculus; assay: Toxicity in Balb/C mouse assessed as change in blood urea nitrogen levels at 25 mg/kg, ip administered thrice a week for 2 weeks measured 48 hrs after last dose; type: organism-based; design: dose 25 mg/kg, route intraperitoneal; settings: in vivo; summary of the method: as §1

concentration at 48 h [4]: 355 µM
concentration at 48 h [5]: 4 µM
concentration at 48 h [9]: 28 µM
SMILES: Cc1cn(CC(=O)N(CCNC(=O)CN(CCNC(=O)[C@H](CCCCN)N(CCNC(=O)[C@H](CCCCN)NC(=O)[C@@H](N)CCCCN)C(=O)Cn2cc(C)c(=O)[nH]c2=O)C(=O)Cn2ccc(N)nc2=O)CC(=O)NCCN(CC(=O)NCCN(CC(=O)NCCN(CC(=O)NCCN(CC(=O)NCCN(CC(=O)NCCN(CC(=O)NCCN(CC(=O)NCCN(CC(=O)NCCN(CC(=O)NCCN(CC(=O)NCCN(CC(=O)NCCN(CC(=O)NCCN(CC(=O)N[C@@H](CCCCN)C(N)=O)C(=O)Cn2cnc3c(N)ncnc32)C(=O)Cn2ccc(N)nc2=O)C(=O)Cn2cnc3c(N)ncnc32)C(=O)Cn2cc(C)c(=O)[nH]c2=O)C(=O)Cn2ccc(N)nc2=O)C(=O)Cn2cc(C)c(=O)[nH]c2=O)C(=O)Cn2cnc3c(N)ncnc32)C(=O)Cn2ccc(N)nc2=O)C(=O)Cn2cnc3c(N)ncnc32)C(=O)Cn2ccc(N)nc2=O)C(=O)Cn2cnc3c(=O)[nH]c(N)nc32)C(=O)Cn2cnc3c(N)ncnc32)C(=O)Cn2ccc(N)nc2=O)c(=O)[nH]c1=O
Activity [1]: Non-toxic
Activity [2]: Non-toxic
Activity [3]: Non-toxic
Activity [6]: Non-toxic
inhibition [7]: inactive
inhibition [8]: inactive
Activity [10]: Non-toxic
Activity [11]: inactive
Activity [12]: Non-toxic
Activity [13]: Non-toxic

IC50 [23]: 3.2 µM
SMILES: COCCO[C@@H]1[C@H](OP(=O)(S)OC[C@H]2O[C@@H](n3cc(C)c(=O)[nH]c3=O)C[C@@H]2OP(=O)(S)OC[C@H]2O[C@@H](n3cnc4c(=O)[nH]c(N)nc43)[C@H](OCCOC)[C@@H]2OP(=O)(S)OC[C@H]2O[C@@H](n3ccc(N)nc3=O)[C@H](OCCOC)[C@@H]2OP(=O)(S)OC[C@H]2O[C@@H](n3cc(C)c(=O)[nH]c3=O)C[C@@H]2OP(=O)(S)OC[C@H]2O[C@@H](n3cnc4c(N)ncnc43)[C@H](O)[C@@H]2OP(=O)(S)OC[C@H]2O[C@@H](n3cnc4c(=O)[nH]c(N)nc43)[C@H](O)[C@@H]2OP(=O)(S)OC[C@H]2O[C@@H](n3ccc(N)nc3=O)[C@H](O)[C@@H]2OP(=O)(S)OC[C@H]2O[C@@H](n3ccc(N)nc3=O)[C@H](O)[C@@H]2OP(=O)(S)OC[C@H]2O[C@@H](n3cc(C)c(=O)[nH]c3=O)C[C@@H]2OP(=O)(S)OC[C@H]2O[C@@H](n3ccc(N)nc3=O)[C@H](O)[C@@H]2OP(=O)(S)OC[C@H]2O[C@@H](n3cc(C)c(=O)[nH]c3=O)C[C@@H]2OP(=O)(S)OC[C@H]2O[C@@H](n3cnc4c(=O)[nH]c(N)nc43)[C@H](O)[C@@H]2OP(=O)(S)OC[C@H]2O[C@@H](n3cnc4c(=O)[nH]c(N)nc43)[C@H](O)[C@@H]2OP(=O)(S)OC[C@H]2O[C@@H](n3cnc4c(N)ncnc43)[C@H](O)[C@@H]2OP(=O)(S)OC[C@H]2O[C@@H](n3cc(C)c(=O)[nH]c3=O)C[C@@H]2OP(=O)(S)OC[C@H]2O[C@@H](n3cc(C)c(=O)[nH]c3=O)C[C@@H]2OP(=O)(S)OC[C@H]2O[C@@H](n3cc(C)c(=O)[nH]c3=O)C[C@@H]2OP(=O)(S)OC[C@H]2O[C@@H](n3cnc4c(=O)[nH]c(N)nc43)[C@H](OCCOC)[C@@H]2OP(=O)(S)OC[C@H]2O[C@@H](n3cnc4c(N)ncnc43)[C@H](OCCOC)[C@@H]2O)[C@@H](CO)O[C@H]1n1ccc(N)nc1=O (stereo not given in full)
Activity [14]: Active
Activity [15]: Non-toxic
Activity [16]: Non-toxic
Activity [17]: Non-toxic
Activity [18]: Active
Activity [19]: Non-toxic
Activity [20]: Non-toxic
Activity [21]: Active
inhibition [22]: inactive
Activity [24]: Non-toxic
Activity [25]: Non-toxic
